Screening results from PubChem BioAssay.
Shown are actives, neighbours in structure and some others; about 4.5% of the full set was active somewhere.
OX1R antag-1: blocks the human orexin 1 receptor. actives 0.43% (n = 330,000). inhibition, % at 5 µM. O43613. CHO/OX1R cells, Fluo-8 calcium fluorescence, orexin A;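 active means inhibition above its plate's threshold, mean inhibition of all tested compounds on the plate plus 3 SD, cut at about 37% in these data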;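 further: 0% = orexin A challenge wells and 100% = SB-334867-A antagonist wells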
CHO parental Ca: counter-screen: ATP calcium response change in parental CHO cells | parental CHO-K1, ATP-induced calcium, Fluo-8 fluorescence | inhibition, % at 5.6 µM | actives 0.63% (n = 330,000);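 active means inhibition above that plate's mean sample inhibition plus 3 SD, cut at about 26% in these data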;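 further: 0% = ATP-challenged DMSO wells and 100% = DMSO wells without ATP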
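Test system: untransfected parental CHO cell line. Compound: one dose, 5.6 µM nominal. Detection: intracellular calcium via Fluo-8 no-wash fluorescent dye. Measure: % inhibition. Benchmarks: ATP-challenged DMSO wells low, unchallenged DMSO wells high.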
OX1R antag-2: OX1R (human) antagonism; O43613; OX1R-expressing cells, FRET antagonist read-out; inhibition, % at 6.6 µM; actives 1.8% (n = 330,000); AID 485270; in the data active means inhibition mostly above about 38%, no sharp cut-off; inactive means mostly below about 40%;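 further: 0% = agonist challenge alone and 100% = reference antagonist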
TAAR1 antagonist: human TAAR1 antagonism | Q96RJ0 | actives 1.5% (n = 360,000) | AID 624466 | inhibition, % at 3 µM | CHO RD-HGA16 TAAR1, Fluo-8 calcium fluorescence, antagonist;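 active means inhibition above a per-plate cutoff, the mean inhibition of test compounds on that plate plus 3 SD, cut at about 49% in these data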;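 further: 0% = DMSO plus EC80 beta-PEA response and 100% = DMSO alone without agonist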
Target sequence (Q96RJ0 whole entry, looked up): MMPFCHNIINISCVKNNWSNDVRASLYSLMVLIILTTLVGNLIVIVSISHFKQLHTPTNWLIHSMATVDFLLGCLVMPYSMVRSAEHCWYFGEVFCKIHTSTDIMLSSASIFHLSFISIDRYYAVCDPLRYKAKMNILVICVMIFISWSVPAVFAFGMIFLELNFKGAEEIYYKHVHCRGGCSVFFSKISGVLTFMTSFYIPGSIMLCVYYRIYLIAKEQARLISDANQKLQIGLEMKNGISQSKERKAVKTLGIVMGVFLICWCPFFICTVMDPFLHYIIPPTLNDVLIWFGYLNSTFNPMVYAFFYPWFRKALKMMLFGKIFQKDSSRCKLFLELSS
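Test system: RD-HGA16 CHO cells with stable hTAAR1 and Gα16 / Probe or stimulus: EC80 β-phenethylamine stimulus / Times: seeding 17-24 h prior, 75-min 37 °C, 30-min RT dye loading / Detection: Fluo-8 calcium-sensitive fluorescence / Read-out basis: % inhibition scaled between DMSO and EC80 PEA controls / Repeats: singlicate, one well per test compound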
GPR7 antag: human neuropeptides B/W receptor 1 antagonism. P48145. GPR7-expressing cells, fluorescence antagonist assay. inhibition, % at 4.4 µM. actives 1.1% (n = 290,000). AID 1861; in the data active means inhibition above about 16%, passing the limit was not always enough;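 further: cells stimulated with the agonist NPW; 0% = agonist with vehicle and 100% = vehicle without agonist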
Target sequence (P48145 whole entry, looked up): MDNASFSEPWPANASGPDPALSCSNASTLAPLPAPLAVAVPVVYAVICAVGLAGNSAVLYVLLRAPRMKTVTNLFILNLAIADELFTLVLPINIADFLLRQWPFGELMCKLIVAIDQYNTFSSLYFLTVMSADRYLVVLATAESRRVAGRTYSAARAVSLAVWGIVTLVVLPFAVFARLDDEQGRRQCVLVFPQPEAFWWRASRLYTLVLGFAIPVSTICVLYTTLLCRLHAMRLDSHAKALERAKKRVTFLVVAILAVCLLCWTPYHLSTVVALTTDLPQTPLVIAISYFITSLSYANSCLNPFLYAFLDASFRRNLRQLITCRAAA
TAAR1 ag: human TAAR1 agonism. Q96RJ0. CHO RD-HGA16 TAAR1, Fluo-8 calcium fluorescence; vehicle wells 0%, saturating PEA agonist 100%. activation, % at 3 µM. actives 0.99% (n = 360,000). AID 624467;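 active means activation above the mean activation of all test compounds in the run plus 3 SD, cut at about 38% in these data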
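Test system: RD-HGA16 (CHO) cells co-expressing Gα16 and hTAAR1 | Doses: Single dose, 3 µM | Schedule: 17-24 h seeding, 75 min 37 °C dye, 30 min RT | Evaluation: % activation from peak over basal fluorescence ratio, DMSO-to-PEA scaled | Technique: Kinetic Fluo-8 calcium fluorescence | Benchmarks: Low control DMSO, high control PEA (EC100)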
TAAR1 ag conf: confirmation of human TAAR1 agonists; actives 82% (n = 2,400); CHO RD-HGA16 TAAR1, Fluo-8 calcium fluorescence; scaled: DMSO 0%, maximal phenethylamine 100%; shares compounds with TAAR1 ag; activation, % at 3 µM;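 active means activation above a cutoff set at the run's mean compound activation plus 3 SD, cut at about 39% in these data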
Ga16 ag counter: nonselective agonist in parental cells, TAAR1 agonist counter-screen; activation, % at 3 µM; CHO-Ga16 parental, Fluo-8 calcium fluorescence; normalized to maximal ATP response, DMSO zero; actives 50% (n = 2,400); shares compounds with TAAR1 ag; AID 651787;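 active means activation above the run cutoff, the mean activation over all tested wells plus 3 SD, cut at about 12% in these data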;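 further: 0% = DMSO wells and 100% = maximal ATP response on the peak over basal ratio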
TAAR1 desens: human TAAR1 agonist that also desensitizes the receptor; shares compounds with TAAR1 ag; CHO RD-HGA16 hTAAR1, Fluo-8 calcium, beta-PEA response inhibition; inhibition, % at 3 µM; actives 46% (n = 2,400); AID 651951;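 active means inhibition above the run cutoff, the mean inhibition of all test compounds plus 3 SD, cut at about 49% in these data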;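 further: beta-PEA stimulus applied at its EC80; loss of beta-PEA calcium signal after compound pretreatment read as receptor desensitization; 0% = DMSO with beta-PEA at EC80 and 100% = DMSO alone without agonist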
Ga16 nonsel ant: nonselective Ga16 antagonism, counter-screen | inhibition, % at 3 µM | shares compounds with TAAR1 ag | actives 39% (n = 2,400) | CHO-Ga16 ATP-induced calcium, Fluo-8 fluorescence | AID 651952;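 active means inhibition above the plate's mean compound inhibition plus 3 SD, computed per plate, cut at about 22% in these data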;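 further: 0% = EC80 ATP with DMSO and 100% = DMSO wells without ATP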
Numbers without * were called inactive; · = no result given.

SMILES	OX1R antag-1	CHO parental Ca	OX1R antag-2	TAAR1 antagonist	GPR7 antag	TAAR1 ag	TAAR1 ag conf	Ga16 ag counter	TAAR1 desens	Ga16 nonsel ant
CC(C)c1ccc(NC2CCCN(C(=O)CN3CCCC3=O)C2)cc1 (stereo not drawn)	-7	-12	9	-14	4	4	·	·	·	·
COC1C(O)CCC2(CO2)C1C1(C)OC1CC=C(C)C (stereo not drawn)	·	·	·	-33	·	1	·	·	·	·
COc1ccccc1CCn1cnc(-c2ccc(OC)c(OC)c2)c1CC(C)C	·	·	·	68*	·	54*	93*	24*	84*	45*
Cc1nc([N+](=O)[O-])c(Br)n1CC(=O)c1ccc(Cl)cc1	-24	-8	40	-20	-1	6	·	·	·	·
Clc1ccc(/C=N/Nc2ncnc3ccccc23)cc1Cl	-12	-20	22	14	-2	45*	19	13*	14	-2
Cc1cc(OCC(O)CNC(C)c2ccccc2)ccc1C(C)C (stereo not drawn)	-5	9	4	30	12	63*	71*	32*	54*	32*
Cc1ccc(NC(=O)CSc2n[nH]c(C)c2[N+](=O)[O-])cc1C	19	24	16	3	-11	16	·	·	·	·
Cc1cc(C(=O)CSc2nnnn2C)c(C)n1CCc1ccc(F)cc1	-15	-11	2	11	2	44*	63*	6	14	10
O=C(c1cc(-c2ccccc2)on1)N1CCc2ccccc2C1	-9	-10	17	-1	1	48*	12	3	2	11
O=C1OC/C(=C(/O)c2ccc(Cl)cc2)C1=O	-8	-6	16	-3	-4	0	·	·	·	·
O=C(Nc1ccccc1C(=O)NCCc1ccccc1)c1ccco1	-14	-3	33	43	-6	60*	69*	5	60*	24*
CCOC(=O)[C@]12CCC=C1N(Cc1ccccc1)C(=O)[C@H](CC(=O)NCCc1ccccc1OC)C2	·	·	·	52*	·	70*	91*	0	75*	-7
CC(C)[C@H](NC(=O)c1ccccc1)C(=O)N1CCC[C@H]1C(=O)NCCc1ccccc1Cl	·	·	·	83*	·	80*	96*	4	93*	4
BrC(=C\c1ccccc1)/C=N/Nc1ccc2nncn2n1	1	-5	18	8	-10	67*	44*	37*	23	13
Cc1nn(C)c(C(=O)NNC(=S)NCc2ccco2)c1Br	-10	-7	10	17	-10	80*	-1	5	8	1
O=C(NCCc1ccc(Cl)cc1)c1ncn[nH]1	1	-5	27	-13	-2	48*	46*	3	7	4
CN1\C(=C/C=C/C=C/C=[N+](C)C)C(C)(C)c2ccccc21	·	·	·	109*	2	715*	81*	110*	69*	75*
CCN=C1NN=C(c2cc(C)n(CCc3ccccc3)c2C)CS1	·	·	·	63*	-6	82*	101*	4	93*	5
COc1ccc(OCCCN2CCC(C(O)(c3ccccc3)c3ccccc3)CC2)cc1	·	·	·	10	·	38*	43*	20*	25	22*
CCOC(=O)C1=C(COC(=O)CNS(=O)(=O)c2ccc(C)c(C)c2)NC(=O)NC1C (stereo not drawn)	·	·	·	3	·	1	·	·	·	·
O=C(c1nc2ccccn2c1CNCC1OCCc2ccccc21)N1CCOCC1 (stereo not drawn)	-28	-24	12	·	-12	·	·	3	·	13
COC(=O)CN1C(=S)N(c2ccc(OC)cc2)C(=O)/C1=C/c1ccc(N2CCOCC2)cc1	26	10	5	13	-8	26	·	·	·	·
Cc1cc(C)nc(N2CCC(C(=O)Nc3ccc4c(c3)OCO4)CC2)n1	-21	-10	9	-17	-5	0	·	·	·	·
CC(=O)Nc1ccc(Nc2cc(-c3ccccc3)nc3ncnn23)cc1	-19	-1	23	-14	-11	5	·	·	·	·
COc1ccc(N(CC(=O)NCc2ccccc2OC)S(=O)(=O)c2ccccc2)cc1	-13	-14	30	11	-2	-1	·	·	·	·
SMILES	OX1R antag-1	CHO parental Ca	OX1R antag-2	TAAR1 antagonist	GPR7 antag	TAAR1 ag	TAAR1 ag conf	Ga16 ag counter	TAAR1 desens	Ga16 nonsel ant
Cc1ccc(C(=O)N2c3ccccc3Sc3ccccc32)cc1	·	·	·	-16	·	-1	·	·	·	·
CC1(C)OC(=O)C2=C(CC(CCc3ccccc3)OC2c2ccc(F)cc2)O1 (stereo not drawn)	·	·	·	33	·	1	·	·	·	·
O=S(=O)(Nc1cccnc1)c1ccc(C2CCCCC2)cc1	42*	35*	59	24	3	56*	71*	28*	48	31*
COc1ccc(NC(=O)Cn2nnc(-c3ccccc3NC(=O)c3cccs3)n2)cc1	-22	-3	10	-2	-11	11	·	·	·	·
Cc1ccc(N(CC(=O)NC(C)c2ccccc2)S(=O)(=O)c2c(C)n[nH]c2C)cc1 (stereo not drawn)	-20	-26	31	-16	-8	3	·	·	·	·
Cc1ccc2c(c1)C(=O)N(CCCCO)C2=O	-10	1	15	0	8	11	·	·	·	·
CC1(C)CC(=O)C(=CN2CCN(C(=O)c3ccco3)CC2)C(=O)C1	·	·	·	-6	-10	54*	63*	0	27	-10
CC(C)[C@H](NC(=O)c1ccc(Cl)c(Cl)c1)C(=O)N1CCC[C@H]1C(=O)NCCc1ccccc1Cl	·	·	·	80*	·	53*	82*	0	98*	2
C=CCNC(=O)c1oc2ccc(S(=O)(=O)N3CCC4(CC3)OCCO4)cc2c1C	-19	-12	7	-11	-15	11	·	·	·	·
O=C1NCCN1CCNc1nc(NCc2ccccc2)nc2ccsc12	·	·	·	100*	·	89*	95*	66*	106*	93*
O=C(NCCc1ccccc1)C(=O)NCC1CCCN1S(=O)(=O)c1ccccc1 (stereo not drawn)	-4	-13	42*	76*	·	59*	85*	11	80*	38*
